Data reported in publication PMC8966054 (Bioorganic & medicinal chemistry letters, 2022).

Experiments:
In vivo rat cassette PK = conditions: iv, 0.25 mg/kg
[1] = Mouse liver microsome stability / intrinsic clearance; type: in vitro ADME; conditions: for CLint scaled: mouse, liver microsomes
[2] = Human liver microsome stability / intrinsic clearance; type: in vitro ADME; conditions: for CLint scaled: human, liver microsomes
[3] = tested on: other dopamine receptors (D1-3,5); assay: Binding at other dopamine receptors; set-up: species or system human
Procedure, shortened: (§1)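 Ki from competitive inhibition of radioligand binding in membranes from HEK293 cells stably expressing the human receptor. [3H]N-methylspiperone was used for D2R, D3R and D4R, and [3H]SCH23390 for D1R and D5R.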

hD4R = molecular target: T1, hD4R (Homo sapiens, UniProt P21917); assay: D4R competitive radioligand binding
T1 sequence (P21917 1-419): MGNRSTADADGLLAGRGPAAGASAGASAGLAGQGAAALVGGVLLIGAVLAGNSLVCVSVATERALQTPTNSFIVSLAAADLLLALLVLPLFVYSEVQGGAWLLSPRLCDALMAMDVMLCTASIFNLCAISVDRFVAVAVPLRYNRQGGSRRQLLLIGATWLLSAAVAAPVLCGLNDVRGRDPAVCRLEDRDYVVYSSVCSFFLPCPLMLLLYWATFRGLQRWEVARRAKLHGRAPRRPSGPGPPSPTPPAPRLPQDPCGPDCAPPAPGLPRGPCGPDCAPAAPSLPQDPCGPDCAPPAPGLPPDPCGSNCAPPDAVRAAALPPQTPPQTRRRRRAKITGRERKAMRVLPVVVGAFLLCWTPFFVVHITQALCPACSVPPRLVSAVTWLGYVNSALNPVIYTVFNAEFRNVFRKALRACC
Procedure, shortened: as §1

Mouse plasma stability = type: in vitro ADME
6-OHDA mouse model = 6-OHDA mouse model ref 13; cited from earlier work
Metabolite ID study = type: in vitro ADME
[4] = Human plasma protein binding; type: in vitro ADME; conditions: fraction unbound

Compound | CLint scaled [1] | CLint scaled [2] | further results
Cc1c(Cl)cccc1NC(=O)CN1CCC(OCc2ccc(F)c(F)c2)CC1 [Compound 11a] | 287 mL/min/kg | 145 mL/min/kg | C0 (In vivo rat cassette PK): 91 ng/mL; clearance (In vivo rat cassette PK): 22 mL/min/kg; Selectivity against the other dopamine receptors [3]: selective for D4
Cc1cccc(CO[C@H]2CCCN(Cc3ncc4ccccn34)C2)n1 [Compound 8r] | – | – | D4 activity (hD4R): much less active or inactive
Fc1cc(COC2CCN(Cc3ccc4[nH]cnc4c3)CC2)ccc1Cl [Compound 9l] | 90.4 mL/min/kg | 48.3 mL/min/kg | clearance (In vivo rat cassette PK): 199 mL/min/kg
Cn1ncc2cc(CN3CCC(OCc4cccc(C(F)(F)F)c4)CC3)ccc21 [Compound 9w] | 85.2 mL/min/kg | 63.3 mL/min/kg | –
Cc1nc(CN2CCC(OCc3cccc(C(F)(F)F)c3)CC2)c2ccccn12 [Compound 9i] | 272 mL/min/kg | 85.3 mL/min/kg | –
FC(F)(F)Oc1cccc(CO[C@H]2CCCN(Cc3ncc4ccccn34)C2)c1 [Compound 8q] | – | – | D4 activity (hD4R): much less active or inactive
COc1ccc(CN2CCC[C@@H](OCc3ccc(F)c(C)c3)C2)cc1F [Compound 8d] | – | – | Fold less active, (R)-enantiomer vs (S)-enantiomer at D4 (hD4R): 15 fold
Fc1cccc(CO[C@H]2CCCN(Cc3ncn4ccccc34)C2)c1 [Compound 8n] | – | – | D4 activity (hD4R): much less active or inactive
FC(F)(F)c1cccc(COC2CCN(Cc3ccc4[nH]cnc4c3)CC2)c1 [Compound 9m] | 76.4 mL/min/kg | 32.9 mL/min/kg | –
Cc1nc(CN2CCC(OCc3ccc(Cl)c(F)c3)CC2)c2ccccn12 [Compound 9j] | 140 mL/min/kg | 114 mL/min/kg | –
Fc1cccc(COC2CCN(Cc3cn4ccccc4n3)CC2)c1 [Compound 9a] | 380 mL/min/kg | < 23.1 mL/min/kg | Mouse liver microsome stability [1]: modestly stable; Human liver microsome stability [2]: stable; Fold improvement of D4 activity vs 3-O-derivative (hD4R): 10 fold
FC(F)(F)c1cccc(COC2CCN(Cc3cc4ccc(Cl)cc4[nH]3)CC2)c1 [Compound 9z] | 71.5 mL/min/kg | 26.9 mL/min/kg | –
Fc1ccc(CO[C@H]2CCCN(Cc3cn4ccccc4n3)C2)cc1F [Compound 8i] | 1400 mL/min/kg | 689 mL/min/kg | –
FC(F)(F)c1cccc(COC2CCN(Cc3cn4ccccc4n3)CC2)c1 [Compound 9c] | 310 mL/min/kg | 44.6 mL/min/kg | –
COc1ccc(CN2CCC[C@H](OCc3cccc(F)c3)C2)cc1F [Compound 8a] | – | – | Selectivity against the other dopamine receptors [3]: selective
Fc1ccc(COC2CCN(Cc3cn4ccccc4n3)CC2)cc1F [Compound 9b] | 158 mL/min/kg | < 20 mL/min/kg | clearance (In vivo rat cassette PK): 116 mL/min/kg; Mouse liver microsome stability [1]: modestly stable; Human liver microsome stability [2]: stable
Cn1ncc2cc(CN3CCC(OCc4ccc(Cl)c(F)c4)CC3)ccc21 [Compound 9v] | 85.3 mL/min/kg | 42.7 mL/min/kg | –
Fc1cc(COC2CCN(Cc3ncc4ccccn34)CC2)ccc1Cl [Compound 9e] | 917 mL/min/kg | 212 mL/min/kg | Mouse liver microsome stability [1]: not as stable; Human liver microsome stability [2]: not as stable
Fc1ccc(CO[C@H]2CCCN(Cc3ncn4ccccc34)C2)cc1F [Compound 8o] | 5370 mL/min/kg | 622 mL/min/kg | –
Cc1cc(NC(=O)CN2CCC(OCc3ccc(F)c(F)c3)CC2)ccc1F [Compound 11d] | 306 mL/min/kg | 49.5 mL/min/kg | Mouse liver microsome stability [1]: moderately stable; Human liver microsome stability [2]: moderately stable; Mouse plasma stability (Mouse plasma stability): not stable; Plasma stability (footnote symbol in mPPB column) (Mouse plasma stability; mouse plasma): c; Selectivity against the other dopamine receptors [3]: selective for D4
COc1ccc(CN2CCO[C@H](COc3ccccc3)C2)cc1F [Compound 1, reference compound] | 2130 mL/min/kg | – | Mouse liver microsome stability [1]: highly unstable; Human liver microsome stability [2]: highly unstable; Dyskinesia AIM (abnormal involuntary movement) scores (6-OHDA mouse model): dose-dependent reduction; Major metabolic liability (metabolite ID) (Metabolite ID study): N-dealkylation; Plasma Protein Binding (%fu) hPPB [4]: 3.1 %fu
Fc1cc(COC2CCN(Cc3cn4ccccc4n3)CC2)ccc1Cl [Compound 9d] | 96.8 mL/min/kg | 44.1 mL/min/kg | clearance (In vivo rat cassette PK): 134 mL/min/kg
Cn1ncc2cc(CN3CCC(OCc4ccc(F)c(F)c4)CC3)ccc21 [Compound 9u] | 104 mL/min/kg | – | clearance (In vivo rat cassette PK): 140 mL/min/kg
Fc1ccc(COC2CCN(Cc3ccc4[nH]cnc4c3)CC2)cc1F [Compound 9n] | 93.9 mL/min/kg | < 20 mL/min/kg | clearance (In vivo rat cassette PK): 235 mL/min/kg
Fc1ccc(COC2CCN(Cc3cc4ccc(Cl)cc4[nH]3)CC2)cc1F [Compound 9y] | 83.2 mL/min/kg | 23.5 mL/min/kg | C0 (In vivo rat cassette PK): 36.9 ng/mL
COc1ccc(CN2CCC[C@H](OCc3ccc(F)c(F)c3)C2)cc1F [Compound 8b] | 1260 mL/min/kg | 272 mL/min/kg | –
Cn1cnc2cc(CN3CCC(OCc4cccc(C(F)(F)F)c4)CC3)ccc21 [Compound 9p] | 85.2 mL/min/kg | 63.3 mL/min/kg | clearance (In vivo rat cassette PK): 107 mL/min/kg
Fc1cccc(COC2CCN(Cc3ncn4ccccc34)CC2)c1 [Compound 9h] | 1260 mL/min/kg | 340 mL/min/kg | Mouse liver microsome stability [1]: not as stable; Human liver microsome stability [2]: not as stable
